KCNK3 block: human KCNK3 channel inhibitors, primary screen, CHO cells, FluxOR thallium flux, B-score; Potassium channel subfamily K member 3 (Homo sapiens), O14649; FluxOR fluorescence; stronger effect = lower value; B-score at 10 µM; actives 0.84% (n = 340,000);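 active = B-score under library mean minus 4 SD, starting fluorescence ratio at most library mean plus 5 SD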;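 also: more negative B-score means stronger inhibition of thallium flux through KCNK3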
Target sequence (O14649 whole entry, looked up): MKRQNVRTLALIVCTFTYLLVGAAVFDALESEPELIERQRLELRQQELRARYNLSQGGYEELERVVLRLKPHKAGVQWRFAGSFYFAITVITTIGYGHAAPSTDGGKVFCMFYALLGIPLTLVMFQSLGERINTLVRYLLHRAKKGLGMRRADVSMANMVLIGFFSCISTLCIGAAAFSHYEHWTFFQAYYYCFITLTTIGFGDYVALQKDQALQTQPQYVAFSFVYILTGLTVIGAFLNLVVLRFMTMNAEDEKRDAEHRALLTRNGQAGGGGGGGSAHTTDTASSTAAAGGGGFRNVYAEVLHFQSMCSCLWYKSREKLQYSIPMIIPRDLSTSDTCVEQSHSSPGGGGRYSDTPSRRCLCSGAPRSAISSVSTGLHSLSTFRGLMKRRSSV
Kir21 block: inhibitors of mouse Kir2.1 inward-rectifier potassium channel. HEK293-Kir2.1, FluxOR thallium flux fluorescence; stronger effect = lower value. B-score at 10 µM. actives 0.85% (n = 310,000). AID 1672, 2009;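 active = fluorescence ratio B-score at or below minus 3 SD of library scores, with starting-brightness B-score within 2 SD, cut at about -4.2 in these data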;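 also: channel flux triggered by added potassium and thallium sulfate stimulus; B-score of peak minus minimum fluorescence over baseline after thallium stimulus; more negative B-score means stronger Kir2.1 block with less thallium influx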
hERG rescue: hERG rescue from dofetilide block, primary screen, cell-based, CHO-hERG, FluxOR thallium flux, dofetilide IC70. Voltage-gated inwardly rectifying potassium channel KCNH2 (Homo sapiens), Q12809. dofetilide IC70 present. activation (rescue from dofetilide block), less the hit threshold, % at 10 µM. actives 0.51% (n = 310,000). AID 1511, 2009;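 active = activation above the mean of controls blocked by dofetilide plus 5 SD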;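 also: thallium influx through hERG after potassium depolarization seen as dye fluorescence rise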
KCNQ1 block: inhibitors of human KCNQ1 channel, primary screen, cell-based, thallium flux, high-throughput | Potassium voltage-gated channel subfamily KQT member 1 (Homo sapiens), P51787 | CHO-K1 KCNQ1, FluxOR thallium flux fluorescence; stronger effect = higher value | B-score at 10 µM | actives 1.3% (n = 310,000);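 active = compounds whose thallium flux B-score, printed positive for inhibition, exceeds three library SD while starting fluorescence stays within three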;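 also: channel opened by potassium depolarization with thallium stimulus after 20 min compound exposure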
KCNQ1 act: potentiators or activators of KCNQ1 channel, primary screen, cell-based, thallium flux, high-throughput. actives 0.35% (n = 310,000). CHO-K1 KCNQ1, thallium flux FluxOR fluorescence; stronger effect = higher value. B-score at 10 µM. AID 2648, 2010. Potassium voltage-gated channel subfamily KQT member 1 (Homo sapiens), P51787;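 active = fluorescence ratio B-score, a plate-corrected score, at least three library SD, with initial intensity B-score within 5 SD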
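Medium – assay buffer, equal DMSO in all wells · Material – CHO-K1 cell line with stable KCNQ1 potassium channel expression · Signal – kinetic FluxOR thallium fluorescence, 10-s 1-Hz baseline, 110-s post-stimulus read · Compound – single concentration per compound, DMSO matched to controls · Schedule – 37 °C overnight plating, 90-min dark dye load, 20-min compound pretreatment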
KCNK9 block: KCNK9 potassium channel inhibitors, primary screen, HEK293 cells, thallium flux | FluxOR thallium flux fluorescence; stronger effect = lower value | B-score at 10 µM | actives 1.2% (n = 310,000) | Potassium channel subfamily K member 9 (Homo sapiens), Q9NPC2;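 active = ratio B-score over 3 SD below the library mean, with starting fluorescence within 5 SD of its mean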;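 also: negative B-score means less thallium flux so channel inhibition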
Target sequence (Q9NPC2 whole entry, looked up): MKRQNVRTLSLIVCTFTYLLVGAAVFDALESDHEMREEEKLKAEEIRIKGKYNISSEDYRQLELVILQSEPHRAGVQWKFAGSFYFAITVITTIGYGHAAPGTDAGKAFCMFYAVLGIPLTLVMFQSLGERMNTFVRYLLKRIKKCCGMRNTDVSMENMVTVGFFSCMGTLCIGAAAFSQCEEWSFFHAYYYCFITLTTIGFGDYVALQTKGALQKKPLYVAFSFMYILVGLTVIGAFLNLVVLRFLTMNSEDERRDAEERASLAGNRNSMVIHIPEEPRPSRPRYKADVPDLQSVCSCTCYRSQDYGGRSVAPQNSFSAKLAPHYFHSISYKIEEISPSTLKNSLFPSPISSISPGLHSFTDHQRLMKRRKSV
KCNK3 confirm: retest of human KCNK3 channel inhibitors, confirmation, CHO cells, FluxOR thallium flux, triplicate; shares compounds with KCNK3 block; FluxOR fluorescence; 0% buffer, 100% carvedilol maximal block; ratio percent of control, % at 10 µM; actives 99% (n = 2,400); AID 651638, 2012;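 active = ratio percent of control, averaged over triplicates, above buffer control mean plus 5 SD, cut at about 64% in these data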;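 also: ratio is the fluorescence rise from min to max over baseline after thallium stimulus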
KCNK3 noninduced: thallium flux inhibition in non-induced cells, primary screen, counter-screen for KCNK3 inhibitor project, cell-based, non-induced KCNK3 line, FluxOR thallium, triplicate | thallium flux ratio (lower = more inhibition) at 10 µM | shares compounds with KCNK3 block | non-induced KCNK3 parental cells; stronger effect = lower value | AID 651747, 2012 | actives 40% (n = 2,400);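 active = thallium flux ratio, averaged over three wells, more than 5 SD below the buffer control mean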;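 also: host cells are CHO cells without KCNK3 induction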
Of the large screens only hits and unclear results are named; the others gave an inactive call (follow-up assays come after a bar, where shown). Only some compounds are listed: those with a hit (about 3.7% of all), similar ones and a draw of the others.

CC(NC(=O)COc1ccc(/C=N/NC(=O)CO)cc1)c1ccccc1 (stereo not drawn)	none
COc1cccc2cc(C(C)N(CCCN3CCOCC3)C(=S)Nc3ccc(C)cc3)oc12 (stereo not drawn)	KCNK3 block -9.5 | KCNK3 confirm 105.3 | KCNK3 noninduced inactive
Cc1cc(=O)[nH]c(SCC(=O)Nc2c(C)n(C)n(-c3ccccc3)c2=O)c1C#N	none (no result: Kir21 block, hERG rescue, KCNQ1 block, KCNQ1 act, KCNK9 block)
CC(C)(C)n1nnnc1C(c1cccnc1)N1CCN(c2cccc(C(F)(F)F)c2)CC1 (stereo not drawn)	KCNK3 block -10 | KCNK3 confirm 77 | KCNK3 noninduced inactive
COc1cccc(CN(C)C(=O)c2sccc2-c2ccccc2)c1OC	none
CCOc1ccc(-c2cc(N3C(=O)Nc4ccccc4N3O)n[nH]2)cc1	none
O=C(Nc1cccc(/C=C/c2ccccn2)c1)c1cc(Cl)ccn1	KCNK3 block -9.4 | KCNK3 confirm 109 | KCNK3 noninduced inactive
CCN(C(=O)CSc1nc2ccc(O)cc2c(=O)n1-c1ccc(OC)c(OC)c1)C1CCS(=O)(=O)C1 (stereo not drawn)	none (no result: Kir21 block, hERG rescue, KCNQ1 block, KCNQ1 act, KCNK9 block)
CCCC(CCC)C(=O)Nc1cccc(-c2cn3c(n2)SCC3)c1	KCNK3 block -8.72 | KCNK3 confirm 99.3 | KCNK3 noninduced inactive
COc1ccc(CCN(Cc2nc(-c3ccccc3)no2)Cc2nc(-c3ccccc3)no2)cc1OC	KCNK3 block -9.2 | KCNK3 confirm 92 | KCNK3 noninduced inactive
O=C(NCc1ccccn1)Nc1ccccc1C(F)(F)F	none
CC(C)(C)OC(=O)NCCCCCc1nnc(SCC(=O)Nc2cccc(Cl)c2)o1	KCNK3 block -9.2 | KCNK3 confirm 117 | KCNK3 noninduced 0.15
CCC/C(O)=C1\C(=O)CCCC1=NCCc1ccc(OCC)c(OCC)c1	KCNK3 block -9.2 | KCNK3 confirm 117 | KCNK3 noninduced inactive
Cc1ccn2c(C(=O)NNC(=O)Nc3ccc(Cl)cc3)c(C)nc2c1	none
CCN(CC)c1ccc(NC(=O)c2ccco2)cc1	none
COc1nc(NC(=O)c2ccc(F)cc2)nc(OC)c1-c1ccccc1	none
CCc1ccc(NC(=O)C2CCN(S(=O)(=O)c3ccc4c(c3)CC(C)N4C(C)=O)CC2)cc1 (stereo not drawn)	none
Cc1c(C)c2c(OCC(=O)N3CCC(C(N)=O)CC3)cc3c(c2oc1=O)CCC(C)(C)O3	none
O=C(O)CCC(=O)Nc1cccc(-c2csc(-c3ccccc3)n2)c1	none
O=C(N/N=C/c1cn(-c2ccccc2)nc1-c1cccnc1)c1ccccc1	KCNK3 block -9.5 | KCNK3 confirm 98 | KCNK3 noninduced inactive
CC(=O)Nc1ccccc1OCCOc1ccc(Br)cc1	KCNK3 block -11.6 | KCNK3 confirm 99.3 | KCNK3 noninduced inactive
C=CCn1c(SCc2csc(C)n2)nc2sc3c(c2c1=O)CCCCC3	none
CCOC(=O)c1nn2c(C(F)(F)F)cc(-c3ccc(OC)cc3)nc2c1Br	none
COc1ccc(-c2cc(OC)c3c(C)oc(C)c3c(=O)c2)cc1OC	KCNK3 block -9.03 | KCNK3 confirm 112.7 | KCNK3 noninduced 0.145
COCCOC(=O)c1c(C)oc2ccc(OC(=O)c3c(OC)cccc3OC)cc12	KCNK3 block -10 | KCNK3 confirm 104 | KCNK3 noninduced inactive
Cc1ccc2cc(CN(Cc3ccccc3)Cc3nnnn3C3CCCC3)c(=O)[nH]c2c1	KCNK3 block -10 | KCNK3 confirm 103 | KCNK3 noninduced 0.15
CC(C)(C)[C@H]1COC(=O)CCCC/C=C\C[C@H](CC(=O)N(CCO)Cc2ccccc2)C(=O)N1	none (no result: Kir21 block, hERG rescue, KCNQ1 block, KCNQ1 act, KCNK9 block)
CNC(=O)NC(=O)C(NC1CCCc2ccccc21)c1ccccc1 (stereo not drawn)	none
CCCCC(Sc1nc(C)c(Cc2ccccc2)c(=O)[nH]1)C(=O)O (stereo not drawn)	KCNK3 block -9 | KCNK3 confirm inactive | KCNK3 noninduced inactive
O=C(C[C@H]1C(=O)N(CCc2ccccc2)C[C@@H]1Cc1ccccc1)Nc1ccccc1	none
CCN(CC)c1ccc(/C=N/Nc2ccccc2)c(O)c1	none
CC(C)(CNC(=O)C1CCN(S(=O)(=O)c2cc([N+](=O)[O-])ccc2Cl)CC1)N1CCOCC1	none (no result: Kir21 block, hERG rescue, KCNQ1 block, KCNQ1 act, KCNK9 block)
O=C(Nc1ccccc1N1CCCCC1)c1ccc(OC(F)F)cc1	KCNK3 block -12, KCNK9 block -7.3 | KCNK3 confirm 92 | KCNK3 noninduced inactive
Cc1cccc2c(=O)c(Br)c(C)n(Cc3ccccc3)c12	KCNK3 block -8.9, KCNK9 block -7.8 | KCNK3 confirm 105 | KCNK3 noninduced inactive
O=C(NC1CCN(C(=O)N2c3ccccc3Sc3ccccc32)CC1)c1ccccc1Cl	KCNK3 block -10, KCNK9 block -7.3 | KCNK3 confirm 109 | KCNK3 noninduced inactive
Cc1ccc2oc(=O)c3cc(C(=O)N4CCN(C(=O)c5ccco5)CC4)sc3c2c1	none (no result: KCNK3 block)
O=c1[nH]c(SCc2nc3ccccc3n2Cc2ccccc2)nc2ccccc12	none
Cc1cc(/C=N/NC(=O)C(=O)N2CCCC2)c(C)n1-c1cccc(Br)c1	none
O=C(Nc1ccccc1N1CCN(C(=O)c2ccc(Cl)cc2)CC1)c1cc2ccccc2o1	KCNK3 block -12 | KCNK3 confirm 121 | KCNK3 noninduced 0.14
Cc1ccc(C(=O)CSc2nc(-c3ccccc3)ccc2C#N)cc1	none
O=S(=O)(Cc1ccccc1)N(O)c1ccccc1	none
CN(Cc1ccccc1)CC(O)CN(C)Cc1ccccc1	none (no result: Kir21 block, hERG rescue, KCNQ1 block, KCNQ1 act, KCNK9 block)
CCn1c2ccccc2c2cc(NC(=O)c3ccc(=O)oc3)ccc21	none
CCn1c(=NC(=O)c2cccc(N3C(=O)CCC3=O)c2)sc2c(C)ccc(OC)c21	KCNK3 block -9.4 | KCNK3 confirm 106 | KCNK3 noninduced inactive
Cc1ccc(C)c(N2CCN(C(=O)c3cc4sccc4n3C)CC2)c1	none
CN1CCSc2ccc(C(=O)NCc3cccc(Br)c3)cc21	KCNK3 block -14 | KCNK3 confirm 120 | KCNK3 noninduced 0.16

Screening results from PubChem.
